We go through 18 compounds from ChEMBL document CHEMBL1764971, “7-azabicyclo[2.2.1]heptane as a structural motif to block mutagenicity of nitrosamines” (Bioorg Med Chem, 2011).

Series [1] deals with Salmonella typhimurium. Kind of series: Mutagenic activity in Salmonella Typhimurium TA98 assessed as number of revertants after 44 hrs by Ames test in presence of rat liver S9 fraction. The note with it: salmonella enterica subsp. enterica serovar typhimurium, s9, 44 h. Format: toxicity, organism-based. In a few lines:
(§1)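 Pre-incubation Ames method. Compound at 0.03, 0.06, 0.13, 0.25 or 0.5 mg in DMSO, mixed with 0.5 mL rat liver S9 mix (P450s plus NADPH-regenerating system) and 0.1 mL tester-strain culture. Shaken 30 min at 37 °C, then top agar added and poured onto minimal-glucose agar. Revertant colonies counted after 44 h at 37 °C. Duplicate plates, experiments repeated at least twice; mean of duplicates.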
For orientation: The Ames test uses bacterial strains that need an amino acid and regain growth without it when mutated back.

The test system of series [2] is Salmonella typhimurium. Kind of series: Mutagenic activity in Salmonella Typhimurium TA100 assessed as number of revertants after 44 hrs by Ames test in presence of rat liver S9 fraction. It counts as toxicity, organism-based. Conditions: salmonella enterica subsp. enterica serovar typhimurium, s9, 44 h. Summed up: as §1
Series [3] deals with Salmonella typhimurium. Kind of series: Mutagenic activity in Salmonella Typhimurium TA98 assessed as number of revertants after 44 hrs by Ames test. It counts as toxicity, organism-based. Conditions: salmonella enterica subsp. enterica serovar typhimurium. Summed up: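 Pre-incubation Ames method without metabolic activation. Compound at 0.03, 0.06, 0.13, 0.25 or 0.5 mg in DMSO, mixed with 0.5 mL 0.1 M sodium phosphate buffer (pH 7.4) and 0.1 mL tester-strain culture. Shaken 30 min at 37 °C, then plated in top agar on minimal-glucose agar. Colonies counted after 44 h at 37 °C. Duplicate plates, at least two experiments; mean of duplicates.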

The test system of series [4] is Salmonella typhimurium. Kind of series: Cytotoxicity against Salmonella Typhimurium TA98. The note with it: salmonella enterica subsp. enterica serovar typhimurium. Format: organism-based.
Series [5] deals with Salmonella typhimurium. Briefly: Cytotoxicity against Salmonella Typhimurium TA98 in presence of rat liver S9 fraction. It counts as organism-based. Conditions: salmonella enterica subsp. enterica serovar typhimurium.

Turning to `CCOC(=O)CCN1C(=O)C2C(C1=O)C1c3ccccc3C2N1N=O` (stereo unspecified), the Activity entry with Salmonella typhimurium [1], with Salmonella typhimurium [2] and in the series with Salmonella typhimurium [3] was “Non-toxic” throughout.

Consider `COC(=O)C1C(C(=O)OC)C2c3ccccc3C1N2N=O` (stereo unspecified), for which the Activity entry with Salmonella typhimurium [1], with Salmonella typhimurium [2] and in the series on Salmonella typhimurium [3] was “Non-toxic” each time.

For `O=NN1C2c3ccccc3C1C1C(=O)N(c3ccccc3)C(=O)C12` (stereo unspecified), the Activity entry with Salmonella typhimurium [1] was “Non-toxic”; in the series with Salmonella typhimurium [4], “Toxic”; with Salmonella typhimurium [2], “Non-toxic”; with Salmonella typhimurium [3], “Non-toxic”; in the series with Salmonella typhimurium [5], “Non-toxic”.

`O=NN1C2c3ccccc3C1C(C(F)(F)F)C2C(F)(F)F` (stereo unspecified): the Activity result with Salmonella typhimurium [1], with Salmonella typhimurium [2] and in the series with Salmonella typhimurium [3] was “Non-toxic” each time.

On to `COC(=O)C1CC2c3ccccc3C1N2N=O` (stereo unspecified), for which the Activity result in the series with Salmonella typhimurium [1], in the series with Salmonella typhimurium [2] and in the series on Salmonella typhimurium [3] was “Non-toxic” throughout.

`O=NN1C2CCC1c1ccccc12`: the Activity result in the series on Salmonella typhimurium [1], in the series on Salmonella typhimurium [2] and in the series on Salmonella typhimurium [3] was “Non-toxic” each time.

As to `COc1cc2c(cc1OC)C1CCC2N1N=O`, the Activity result in the series on Salmonella typhimurium [1], in the series with Salmonella typhimurium [2] and in the series with Salmonella typhimurium [3] was “Toxic” each time.

With `O=NN1C2CCC1c1cc([N+](=O)[O-])ccc12` (stereo unspecified), the Activity entry in the series on Salmonella typhimurium [1], in the series with Salmonella typhimurium [2] and in the series on Salmonella typhimurium [3] was “Non-toxic” each time.

Turning to `O=NN1C2C=CC1c1cc([N+](=O)[O-])ccc12` (stereo unspecified), the Activity result in the series with Salmonella typhimurium [1], in the series with Salmonella typhimurium [2] and in the series on Salmonella typhimurium [3] was “Toxic” in each case.

As for `O=NN1C2CC(O)C1c1ccc([N+](=O)[O-])cc12` (stereo unspecified), the Activity result in the series with Salmonella typhimurium [1], in the series with Salmonella typhimurium [2] and with Salmonella typhimurium [3] was “Toxic” each time.

In the case of `O=NN1C2CC(O)C1c1ccccc12` (stereo unspecified), the Activity result with Salmonella typhimurium [1], in the series with Salmonella typhimurium [2] and in the series on Salmonella typhimurium [3] was “Non-toxic” throughout.

With `O=NN1C2CCC1CC2`, the Activity result with Salmonella typhimurium [1], with Salmonella typhimurium [2] and in the series on Salmonella typhimurium [3] was “Non-toxic” in each case.

As for `COC(=O)C1C(C(=O)OC)C2CCC1N2N=O` (stereo unspecified), the Activity entry in the series with Salmonella typhimurium [1], in the series on Salmonella typhimurium [2] and with Salmonella typhimurium [3] was “Non-toxic” each time.

`COCC12CCC(C(C(=O)OC)C1)N2N=O` (stereo unspecified): the Activity result in the series on Salmonella typhimurium [1], with Salmonella typhimurium [2] and in the series with Salmonella typhimurium [3] was “Non-toxic” in each case.

For the compound `COC(=O)C1CC2(COCc3ccccc3)CCC1N2N=O` (stereo unspecified), the Activity entry in the series with Salmonella typhimurium [1], in the series with Salmonella typhimurium [2] and with Salmonella typhimurium [3] was “Non-toxic” each time.

Take `O=NN1Cc2ccccc2C1`: the Activity result in the series on Salmonella typhimurium [1] was “Toxic”; in the series with Salmonella typhimurium [2] it was “Toxic”; in the series on Salmonella typhimurium [3], “Non-toxic”.

For the compound `CN1C(=O)[C@@H]2C3c4ccccc4C([C@@H]2C1=O)N3N=O`, the Activity result in the series with Salmonella typhimurium [1], with Salmonella typhimurium [2] and in the series with Salmonella typhimurium [3] was “Non-toxic” throughout.

On to `O=NN1CCCC1`, for which the Activity entry was “Toxic” in the series on Salmonella typhimurium [1], “Toxic” in the series with Salmonella typhimurium [2] and “Non-toxic” with Salmonella typhimurium [3].
